In publication PMC9046076 (International Journal for Parasitology: Drugs and Drug …, 2022):
pIC50: −log10 of the molar value. Read-outs that look alike come from different tables or passages of the source.

Key:
[1] = system: T. gondii type I RH strain; assay: In vitro T. gondii type I RH; format: cell-based, Toxoplasma gondii; details: for pIC50: Toxoplasma gondii, HFF; for reduction of T. gondii parasite growth: 11 μM, added immediately after infection, 48 h, HFF cells; for SI T. gondii (selectivity index): SI = IC50 HCT-8 (or HFF)/IC50 parasite (at 0 h p.i.)
Procedure, shortened: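 Single-concentration screen: confluent HFF monolayers in IMDM were infected with about 5 × 10³ RH-YFP tachyzoites per well, and test compound (11 μM final, in DMSO) was added immediately. Controls were atovaquone at 0.5 μM, DMSO vehicle and uninfected background wells. After 48 h at 37 °C with 5% CO₂, YFP was quantified from 9 thresholded 20× images per well. Percent inhibition was taken against DMSO; triplicates, repeated at least thrice.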

[2] = WST-1 cytotoxicity assay in uninfected HCT-8 cells; format: cell-based; details: human
Procedure, shortened: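 HCT-8 cells (5 × 10⁴/well) were grown overnight at 37 °C, 5% CO₂ in phenol-red-free RPMI-1640 with added glucose, bicarbonate, pyruvate and 10% heat-inactivated FBS. They were treated with test compound (20 μM screen or dose range) or DMSO for 48 h. WST-1 was then added for 1 h at 37 °C in the dark, and absorbance read at 440 nm (reference 690 nm). % toxicity = (OD_DMSO − OD_compound)/OD_DMSO × 100. IC50 by nonlinear regression of triplicate means.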

[3] = WST-1 cytotoxicity assay in uninfected HFF cells; format: cell-based; details: human
C. parvum AUCP-1 isolate = assay: In vitro C. parvum growth inhibition in HCT-8 cells, immunofluorescence assay; format: cell-based, Cryptosporidium parvum; details: for pIC50: Cryptosporidium parvum; for SI C. parvum (selectivity index): SI = IC50 HCT-8 (or HFF)/IC50 parasite (at 0 h p.i.)
Procedure, shortened: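 Confluent HCT-8 monolayers in supplemented RPMI-1640 infected with 10⁵ freshly excysted sporozoites per well. […] After 72 h, cells were fixed in methanol-acetic acid (9:1), permeabilised, blocked with 5% goat serum and stained overnight at 4 °C with fluorescein anti-C. parvum antibody. Imaged at 20×, triplicates, three assays, nonlinear regression IC50; SI = host-cell IC50/parasite IC50 (0 h p.i.).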

[4] = system: T. gondii type II ME49 strain; assay: In vitro T. gondii type II ME49; format: cell-based; details: Toxoplasma gondii, HFF, 48 h, read-out: IC50 against T. gondii Type II (ME49) in HFF cells
[5] = system: T. gondii Type II (ME49) cysts in rats' brains; format: in vivo, Toxoplasma gondii; details: JS-2-41 3 mg/kg; for reduction in the number of Toxoplasma cysts in the brain: infected rats, 14 days of treatment, JS-2-44 4 mg/kg i.p.; for decrease in brain cysts compared to untreated rats: male Brown Norway rats, i.p. daily for 14 days, JS-2-44 4 mg/kg
Procedure, shortened: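 Male Brown Norway rats, 4 weeks old, were acclimatised 7 days, then inoculated i.m. with 5 × 10⁴ ME49 tachyzoites in 0.1 ml PBS. Once brain cysts were confirmed in two untreated rats, groups (n = 3) received daily i.p. test compound or atovaquone (5 mg/kg) in 0.2 ml 5% DMSO/PBS for 2 weeks; untreated rats got vehicle. Brains were homogenised in 5 ml PBS, cysts counted in 50 μl on 3 slides (10×) and scaled to total volume. One-way ANOVA with Dunnett.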

[6] = read-out: Parasite IC50 T. gondii 0h p.i
[7] = read-out: Parasite IC50 T. gondii 2h p.i
[8] = HCT-8, read-out: Parasite IC50 C. parvum 0h p.i
[9] = HCT-8, read-out: Parasite IC50 C. parvum 2h p.i

O=C1C(O)=C([C@H]2CC[C@H](c3ccc(Cl)cc3)CC2)C(=O)c2ccccc21 [ATQ, atovaquone, reference compound]
pIC50 [1, 6]: 7.08
pIC50 [1, 7]: 7.06

C#CC(C)(C)NC(=O)c1cc2c(F)cc(F)cc2[nH]1 [JS-2-15, 4,6-Difluoro-N-(2-methylbut-3-yn-2-yl)-1H-indole-2-carboxamide]
IC50 at 48 h [2]: 109 µM

CC(C)(NC(=O)c1cc2c(F)cc(F)cc2[nH]1)c1cn(Cc2ccccc2)nn1 [JS-2-18, N-(2-(1-Benzyl-1H-1,2,3-triazol-4-yl)propan-2-yl)-4,6-difluoro-1H-indole-2-carboxamide]
IC50 at 48 h [2]: 205 µM

CC(C)(NC(=O)c1cc2c(F)cc(F)cc2[nH]1)c1cn(C23CC4CC(CC(C4)C2)C3)nn1 [JS-2-19, N-(2-(1-(Adamantan-1-yl)-1H-1,2,3-triazol-4-yl)propan-2-yl)-4,6-difluoro-1H-indole-2-carboxamide]
IC50 at 48 h [3]: 108 µM
reduction of T. gondii parasite growth [1]: over 50%
SI T. gondii (selectivity index) [1]: 12.66
pIC50 [1, 6]: 5.07
pIC50 [1, 7]: 4.97

C#CC(C)(C)NC(=O)c1cc2c(Cl)cc(Cl)cc2[nH]1 [JS-2-22, 4,6-Dichloro-N-(2-methylbut-3-yn-2-yl)-1H-indole-2-carboxamide]
pIC50 (C. parvum AUCP-1 isolate; [8]): 4.91
pIC50 (C. parvum AUCP-1 isolate; [9]): 4.90
SI C. parvum (selectivity index) (C. parvum AUCP-1 isolate): 8.24
IC50 at 48 h [2]: 101 µM

CC(C)(NC(=O)c1cc2c(F)cc(F)cc2[nH]1)c1cn(Cc2ccccc2Cl)nn1 [JS-2-25, N-(2-(1-(2-Chlorobenzyl)-1H-1,2,3-triazol-4-yl)propan-2-yl)-4,6-difluoro-1H-indole-2-carboxamide]
IC50 at 48 h [2]: 107 µM

CC(C)(NC(=O)c1cc2c(Cl)cc(Cl)cc2[nH]1)c1cn(Cc2ccccc2)nn1 [JS-2-27, N-(2-(1-Benzyl-1H-1,2,3-triazol-4-yl)propan-2-yl)-4,6-dichloro-1H-indole-2-carboxamide]
pIC50 (C. parvum AUCP-1 isolate; [8]): 5.03
pIC50 (C. parvum AUCP-1 isolate; [9]): 4.97
SI C. parvum (selectivity index) (C. parvum AUCP-1 isolate): 27.09
IC50 at 48 h [2]: 254 µM

CC(C)(NC(=O)c1cc2c(Cl)cc(Cl)cc2[nH]1)c1cn(Cc2ccccc2Cl)nn1 [JS-2-28, 4,6-Dichloro-N-(2-(1-(2-chlorobenzyl)-1H-1,2,3-triazol-4-yl)propan-2-yl)-1H-indole-2-carboxamide]
IC50 at 48 h [3]: 209 µM
reduction of T. gondii parasite growth [1]: over 50%
pIC50 [1, 6]: 4.93
pIC50 [1, 7]: 4.72
pIC50 (C. parvum AUCP-1 isolate; [8]): 5.08
pIC50 (C. parvum AUCP-1 isolate; [9]): 5.07
SI C. parvum (selectivity index) (C. parvum AUCP-1 isolate): 28.05
IC50 at 48 h [2]: 233 µM

CC(C)(NC(=O)c1cc2c(Cl)cc(Cl)cc2[nH]1)c1cn(Cc2cccc(Cl)c2)nn1 [JS-2-30, 4,6-Dichloro-N-(2-(1-(3-chlorobenzyl)-1H-1,2,3-triazol-4-yl)propan-2-yl)-1H-indole-2-carboxamide]
IC50 at 48 h [3]: 268 µM
reduction of T. gondii parasite growth [1]: over 50%
pIC50 [1, 6]: 5.27
pIC50 [1, 7]: 5.20
pIC50 (C. parvum AUCP-1 isolate; [8]): 5.30
pIC50 (C. parvum AUCP-1 isolate; [9]): 5.23
SI C. parvum (selectivity index) (C. parvum AUCP-1 isolate): 38.16
IC50 at 48 h [2]: 193 µM

CC(C)(NC(=O)c1cc2c(Cl)cc(Cl)cc2[nH]1)c1cn(C23CC4CC(CC(C4)C2)C3)nn1 [JS-2-31, N-(2-(1-(Adamantan-1-yl)-1H-1,2,3-triazol-4-yl)propan-2-yl)-4,6-dichloro-1H-indole-2-carboxamide]
IC50 at 48 h [3]: 135 µM
reduction of T. gondii parasite growth [1]: over 50%
SI T. gondii (selectivity index) [1]: 17.15
pIC50 [1, 6]: 5.10
pIC50 [1, 7]: 4.92

c1ccc(-c2cn(C34CC5CC(CC(C5)C3)C4)nn2)cc1 [JS-2-40, 1-(Adamantan-1-yl)-4-phenyl-1H-1,2,3-triazole]
IC50 at 48 h [2]: 135 µM

CC1(C)COC(c2ccc(-c3cn(C45CC6CC(CC(C6)C4)C5)nn3)cc2)OC1 [JS-2-41, 1-(Adamantan-1-yl)-4-(4-(5,5-dimethyl-1,3-dioxan-2-yl)phenyl)-1H-1,2,3-triazole]
IC50 at 48 h [3]: 168 µM
reduction of T. gondii parasite growth [1]: over 50%
pIC50 [1, 6]: 5.71
pIC50 [1, 7]: 5.67
pIC50 [4]: 5.82
reduction in the number of Toxoplasma cysts in the brain [5]: over 90%
decrease in brain cysts compared to untreated rats [5]: 10 fold

CC(C)(NC(=O)c1cc2c(F)cc(F)cc2[nH]1)c1cn(Cc2ccc(Cl)c(Cl)c2)nn1 [JS-2-43, N-(2-(1-(3,4-Dichlorobenzyl)-1H-1,2,3-triazol-4-yl)propan-2-yl)-4,6-difluoro-1H-indole-2-carboxamide]
IC50 at 48 h [2]: 174 µM

CC(C)(NC(=O)c1cc2c(Cl)cc(Cl)cc2[nH]1)c1cn(Cc2ccc(Cl)c(Cl)c2)nn1 [JS-2-44, 4,6-Dichloro-N-(2-(1-(3,4-dichlorobenzyl)-1H-1,2,3-triazol-4-yl)propan-2-yl)-1H-indole-2-carboxamide]
IC50 at 48 h [3]: 209 µM
pIC50 [1, 6]: 5.53
pIC50 [1, 7]: 5.49
pIC50 (C. parvum AUCP-1 isolate; [8]): 5.12
pIC50 (C. parvum AUCP-1 isolate; [9]): 5.04
SI C. parvum (selectivity index) (C. parvum AUCP-1 isolate): 27.48
pIC50 [4]: 4.98
IC50 at 48 h [2]: 210 µM
reduction in the number of Toxoplasma cysts in the brain [5]: over 90%
decrease in brain cysts compared to untreated rats [5]: 10 fold

NC[C@@H]1O[C@H](O[C@H]2[C@@H](O)[C@H](O[C@@H]3[C@@H](O)[C@H](N)C[C@H](N)[C@H]3O[C@H]3O[C@H](CO)[C@@H](O)[C@H](O)[C@H]3N)O[C@@H]2CO)[C@H](N)[C@@H](O)[C@@H]1O [PMO, paromomycin, reference compound]
pIC50 (C. parvum AUCP-1 isolate; [8]): 3.66
pIC50 (C. parvum AUCP-1 isolate; [9]): 3.64
